Assay results: ChEMBL document CHEMBL3227991, “5-Iminodaunorubicin. Reduced cardiotoxic properties in an antitumor anthracycline” (J Med Chem, 1979)

Experiments:
P388 [1] = experiment: Antitumor activity against mouse P388 cells allografted in mouse assessed as increase in survival time at 24 mg/kg, ip administered as single dose on day 5, 9 and 13 relative to control; type: functional; details: route intraperitoneal
Outline: (§1)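 Mice received ip P388 leukemia cells on day 0. Disease was left to progress and ip dosing was delayed to days 5, 9 and 13. Survival time of treated relative to control mice was expressed as % T/C, with ≥125 defined as active. Values are means of repeated tests (27 for reference agents, duplicate for others).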

P388 [2] = experiment: Antitumor activity against mouse P388 cells allografted in mouse assessed as increase in survival time at 12 mg/kg, ip administered as single dose on day 5, 9 and 13 relative to control; type: functional; details: route intraperitoneal; outline: as §1
P388 [3] = experiment: Antitumor activity against mouse P388 cells allografted in mouse assessed as increase in survival time at 6 mg/kg, ip administered as single dose on day 5, 9 and 13 relative to control; type: functional; details: route intraperitoneal; outline: as §1
P388 [4] = experiment: Antitumor activity against mouse P388 cells allografted in mouse assessed as increase in survival time at 3 mg/kg, ip administered as single dose on day 5, 9 and 13 relative to control; type: functional; details: route intraperitoneal; outline: as §1
P388 [5] = experiment: Antitumor activity against mouse P388 cells allografted in mouse assessed as increase in survival time at 1.5 mg/kg, ip administered as single dose on day 5, 9 and 13 relative to control; type: functional; details: route intraperitoneal; outline: as §1
Rattus norvegicus = species on record: Rattus norvegicus; experiment: Cardiotoxicity in rat assessed as minimum cumulative drug dose causing electrocardiographic changes; type: toxicity, organism-based; details: in vivo
Outline: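 Zbinden cardiotoxicity test in rats; endpoint is the minimum cumulative dose producing significant electrocardiographic changes, expressed in mg/kg.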

Salmonella typhimurium [6] = experiment: Genotoxicity in Salmonella typhimurium TA98 assessed as number of revertants by Ames test; type: toxicity, organism-based; details: salmonella enterica subsp. enterica serovar typhimurium
Outline: (§2)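 Ames reversion in S. typhimurium TA98, run with and without microsomal activation; doses up to a maximum of 32 μg/plate; four determinations; mutagenicity given as revertants/nmol.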

Salmonella typhimurium [7] = experiment: Genotoxicity in Salmonella typhimurium TA98 assessed as number of revertants by Ames test in presence of microsomal activation; type: toxicity, organism-based; details: salmonella enterica subsp. enterica serovar typhimurium; outline: as §2
Salmonella typhimurium [8] = experiment: Genotoxicity in Salmonella typhimurium TA98 at 32 ug/plate by Ames test; type: toxicity, organism-based; details: salmonella enterica subsp. enterica serovar typhimurium; outline: as §2
Salmonella typhimurium [9] = experiment: Genotoxicity in Salmonella typhimurium TA98 assessed as number of revertants by Ames test in absence of microsomal activation; type: toxicity, organism-based; details: salmonella enterica subsp. enterica serovar typhimurium; outline: as §2
Salmonella typhimurium [10] = experiment: Genotoxicity in Salmonella typhimurium TA100 by Ames test; type: toxicity, organism-based; details: salmonella enterica subsp. enterica serovar typhimurium
Calf thymus DNA = experiment: Binding affinity to calf thymus DNA assessed as change in melting temperature; type: nucleic-acid assay; details: Bos taurus
Outline: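 Thermal denaturation of isolated helical DNA in 0.010 M phosphate buffer, pH 7.0, with 10⁻⁵ M EDTA and 5% Me₂SO to solubilize compounds; read-out is the increase in melting temperature (ΔTm, °C).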

L1210 [11] = experiment: Inhibition of DNA synthesis in mouse L1210 cells; type: functional; details: read-out: ED50 (the source's name)
L1210 [12] = experiment: Inhibition of RNA synthesis in mouse L1210 cells; type: functional; details: read-out: ED50 (the source's name)
B16 [13] = experiment: Antitumor activity against mouse B16 cells allografted in mouse assessed as increase in survival time at 2 mg/kg, ip administered as qd for 1 to 9 days relative to control; type: functional; details: route intraperitoneal
Outline: (§3)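 B16 melanoma in mice. Treatment was given as nine daily doses, as a single dose on day 1, or as a single dose delayed to day 5. Activity was taken as the increase in survival time of treated versus control animals (% T/C).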

B16 [14] = experiment: Antitumor activity against mouse B16 cells allografted in mouse assessed as increase in survival time at 6.25 mg/kg, ip administered as single dose on day 1 relative to control; type: functional; details: route intraperitoneal; outline: as §3
B16 [15] = experiment: Antitumor activity against mouse B16 cells allografted in mouse assessed as increase in survival time at 12.5 mg/kg, ip administered as single dose on day 5 relative to control; type: functional; details: route intraperitoneal; outline: as §3
P388 [16] = experiment: Antitumor activity against mouse P388 cells allografted in mouse assessed as increase in survival time at 4 mg/kg, ip administered as qd for 1 to 9 days relative to control; type: functional; details: route intraperitoneal
P388 [17] = experiment: Antitumor activity against mouse P388 cells allografted in mouse assessed as increase in survival time at 2 mg/kg, ip administered as qd for 1 to 9 days relative to control; type: functional; details: route intraperitoneal
P388 [18] = experiment: Antitumor activity against mouse P388 cells allografted in mouse assessed as increase in survival time at 1 mg/kg, ip administered as qd for 1 to 9 days relative to control; type: functional; details: route intraperitoneal
P388 [19] = experiment: Antitumor activity against mouse P388 cells allografted in mouse assessed as increase in survival time at 0.5 mg/kg, ip administered as qd for 1 to 9 days relative to control; type: functional; details: route intraperitoneal
P388 [20] = experiment: Antitumor activity against mouse P388 cells allografted in mouse assessed as increase in survival time at 4 mg/kg, ip administered as single dose for every 4 days up to 13 days relative to control; type: functional; details: route intraperitoneal; outline: as §1
P388 [21] = experiment: Antitumor activity against mouse P388 cells allografted in mouse assessed as increase in survival time at 2 mg/kg, ip administered as single dose on day 5, 9 and 13 relative to control; type: functional; details: route intraperitoneal; outline: as §1
Salmonella typhimurium [22] = experiment: Genotoxicity in Salmonella typhimurium 908 assessed as number of revertants by Ames test; type: toxicity, organism-based; details: salmonella enterica subsp. enterica serovar typhimurium
Salmonella typhimurium [23] = experiment: Genotoxicity in Salmonella typhimurium TA98 at >8 ug/plate by Ames test; type: toxicity, organism-based; details: salmonella enterica subsp. enterica serovar typhimurium
Salmonella typhimurium [24] = experiment: Genotoxicity in Salmonella typhimurium TA100 assessed as number of revertants by Ames test; type: toxicity, organism-based; details: salmonella enterica subsp. enterica serovar typhimurium
P388 [25] = experiment: Antitumor activity against mouse P388 cells allografted in mouse assessed as increase in survival time at 1.56 mg/kg, ip administered as qd for 1 to 9 days relative to control; type: functional; details: route intraperitoneal
P388 [26] = experiment: Antitumor activity against mouse P388 cells allografted in mouse assessed as increase in survival time at 0.78 mg/kg, ip administered as qd for 1 to 9 days relative to control; type: functional; details: route intraperitoneal
P388 [27] = experiment: Antitumor activity against mouse P388 cells allografted in mouse assessed as increase in survival time at 0.39 mg/kg, ip administered as qd for 1 to 9 days relative to control; type: functional; details: route intraperitoneal
P388 [28] = experiment: Antitumor activity against mouse P388 cells allografted in mouse assessed as increase in survival time at 0.2 mg/kg, ip administered as qd for 1 to 9 days relative to control; type: functional; details: route intraperitoneal
P388 [29] = experiment: Antitumor activity against mouse P388 cells allografted in mouse assessed as increase in survival time at 16 mg/kg, ip administered as single dose on day 5, 9 and 13 relative to control; type: functional; details: route intraperitoneal; outline: as §1
P388 [30] = experiment: Antitumor activity against mouse P388 cells allografted in mouse assessed as increase in survival time at 8 mg/kg, ip administered as single dose on day 5, 9 and 13 relative to control; type: functional; details: route intraperitoneal; outline: as §1
Salmonella typhimurium [31] = experiment: Genotoxicity in Salmonella typhimurium 8907 assessed as number of revertants by Ames test in presence of S9 fraction; type: toxicity, organism-based; details: salmonella enterica subsp. enterica serovar typhimurium
P388 [32] = experiment: Antitumor activity against mouse P388 cells allografted in mouse assessed as increase in survival time at 6.25 mg/kg administered as qd for 1 to 9 days relative to control; type: functional
Outline: (§4)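 Transplanted P388 leukemia or B16 melanoma in mice, dosed on a schedule of nine daily doses (qd 1-9). Efficacy was the increase in survival time of treated versus control animals (% T/C), from single tests.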

B16 [33] = experiment: Antitumor activity against mouse B16 cells allografted in mouse assessed as increase in survival time at 6.25 mg/kg administered as qd for 1 to 9 days relative to control; type: functional; outline: as §4

Structure (SMILES) | MTC (Rattus norvegicus) [mg/kg] | Activity (Salmonella typhimurium [6]) [revertants/nmol] | ΔTm (Calf thymus DNA) [°C] | EC50 (L1210 [11]) [nM] | EC50 (L1210 [12]) [nM] | T/C (P388 [20]) [%] | T/C (P388 [21]) [%] | T/C (P388 [25]) [%] | T/C (P388 [26]) [%] | T/C (P388 [27]) [%] | T/C (P388 [28]) [%] | T/C (P388 [29]) [%] | T/C (P388 [30]) [%] | also measured
COc1cccc2c1C(=N)c1c(O)c3c(c(O)c1C2=O)C[C@@](O)(C(C)=O)C[C@@H]3O[C@H]1C[C@H](N)[C@H](O)[C@H](C)O1.Cl | 64 | 1 | 6.25 | 1600 | 1300 |  |  |  |  |  |  |  |  | T/C (P388 [1]): 126%; T/C (P388 [2]): 116%; T/C (P388 [3]): 124%; T/C (P388 [4]): 130%; T/C (P388 [5]): 126%; Activity (Salmonella typhimurium [7]): 0 nmol; Activity (Salmonella typhimurium [8]): Non-toxic; Activity (Salmonella typhimurium [9]): 0 nmol; Activity (Salmonella typhimurium [10]): Non-toxic; T/C (B16 [13]): 222%; T/C (B16 [14]): 173%; T/C (B16 [15]): 122%; T/C (P388 [16]): 153%; T/C (P388 [17]): 170%; T/C (P388 [18]): 164%; T/C (P388 [19]): 145%
COc1cccc2c1C(=O)c1c(O)c3c(c(O)c1C2=O)C[C@@](O)(C(C)=O)C[C@@H]3O[C@H]1C[C@H](N)[C@H](O)[C@H](C)O1.Cl [DAUNORUBICIN HYDROCHLORIDE] | 14 | 100 |  | 1000 | 300 | 128 | 126 | 148 | 160 | 153 | 144 | 126 | 132 | Activity (Salmonella typhimurium [22]): 356 revertants/nmol; Activity (Salmonella typhimurium [23]): Toxic; Activity (Salmonella typhimurium [24]): 0.5 revertants/nmol
COc1cccc2c1C(=O)c1c(O)c3c(c(O)c1C2=O)C[C@@](O)(C(=O)CO)C[C@@H]3O[C@H]1C[C@H](N)[C@H](O)[C@H](C)O1 [DOXORUBICIN] | 11 |  | 13.4 | 1500 | 700 | 146 | 130 | 176 | 197 | 174 | 160 | 120 | 159 | Activity (Salmonella typhimurium [31]): 108 revertants/nmol
COc1cccc2c1C(=O)c1c(O)c3c(c(O)c1C2=O)C[C@@](O)(C(N)=O)C[C@@H]3O[C@H]1C[C@H](N)[C@H](O)[C@H](C)O1.Cl |  |  |  |  |  |  |  |  |  |  |  |  |  | T/C (P388 [32]): 151%; T/C (B16 [33]): 161%
